Measured values: ChEMBL document CHEMBL6177921, “Enhancing the antimycobacterial efficacy of pyridine-4-carbohydrazide: linkage to additional antimicrobial agents via oxocarboxylic acids” (RSC Med Chem, 2025)
Converted amounts (≈) assume the structure as drawn.

Legend:
Format in all cases: functional
Mycobacterium avium [1] = test: Antimycobacterial activity against INH/RIF/rifabutin/OFX/EMB resistant Mycobacterium avium CNCTC 330/88 assessed as bacterial growth inhibition incubated for 14 days by two-fold serial dilution method; details: CNCTC 330/88, 336 h, time 14 day
Outline: (§1)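 M. avium CNCTC 330/88 (stock suspension dilution 10−5) grown in Šula's semisynthetic liquid medium; two-fold serial dilutions 1000 to 1 μM from DMSO stocks (final DMSO 1.0% v/v); final load 1.5 × 10^5 CFU mL−1; MIC read visually as lowest concentration giving complete growth inhibition after 14 and 21 days.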

Mycobacterium kansasii [2] = test: Antimycobacterial activity against INH/RIF/rifabutin/OFX/EMB Mycobacterium kansasii CNCTC 6509/96 clinical isolate assessed as bacterial growth inhibition incubated for 7 days by two-fold serial dilution method; details: CNCTC 6509/96, 168 h, time 7 day
Outline: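 Šula's liquid semisynthetic medium; M. kansasii clinical isolate 6509/96 used at stock dilution 10−4, final ~1.5 × 10^5 CFU mL−1. Two-fold dilutions ran 1000–1 μM with final DMSO 1.0% (v/v). MIC was read visually as complete growth inhibition after 7, 14 and 21 days.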

Mycobacterium kansasii [3] = test: Antimycobacterial activity against multi-drug resistant Mycobacterium kansasii clinical isolate CNCTC 6509/96 assessed as bacterial growth inhibition incubated for 21 days by two-fold serial dilution method; details: CNCTC 6509/96, 504 h, time 21 day
Outline: (§2)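 M. kansasii clinical isolate 6509/96 (stock dilution 10−4) in Šula's semisynthetic liquid medium; two-fold serial dilutions 1000 to 1 μM, DMSO final 1.0% v/v; final load 1.5 × 10^5 CFU mL−1; MIC read visually as complete growth inhibition at 7, 14 and 21 days.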

[4] = test system: Mycobacterium tuberculosis; test: Antimycobacterial activity against multidrug sensitive Mycobacterium tuberculosis H37Rv CNCTC 331/88 assessed as bacterial growth inhibition incubated for 14 days by two-fold serial dilution method; details: H37Rv CNCTC 331/88, 336 h, time 14 day
Mycobacterium avium [5] = test: Antimycobacterial activity against INH/RIF/rifabutin/OFX/EMB resistant Mycobacterium avium CNCTC 330/88 assessed as bacterial growth inhibition incubated for 21 days by two-fold serial dilution method; details: CNCTC 330/88, 504 h, time 21 day; outline: as §1
Mycobacterium kansasii [6] = test: Antimycobacterial activity against multi-drug resistant Mycobacterium kansasii CNCTC 6509/96 clinical isolate assessed as bacterial growth inhibition incubated for 14 days by two-fold serial dilution method; details: CNCTC 6509/96, 336 h, time 14 day; outline: as §2
[7] = test system: Mycobacterium tuberculosis; test: Antimycobacterial activity against Mycobacterium tuberculosis H37Rv CNCTC 331/88 assessed as bacterial growth inhibition incubated for 21 days by two fold serial dilution method; details: H37Rv CNCTC 331/88, 504 h, time 21 day
[8] = test system: Trichophyton interdigitale; test: Antifungal activity against Trichophyton interdigitale ATCC 9533 measured after 24 to 48 hrs by microdilution broth method; details: time 24-48 hrs
Candida parapsilosis [9] = test: Antifungal activity against Candida parapsilosis CCM 8260 measured after 24 to 48 hrs by microdilution broth method; details: Lodderomyces parapsilosis, time 24-48 hrs
Outline: (§3)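 Yeast broth microdilution per EUCAST, slightly modified. Medium was RPMI-1640 with 2% glucose, MOPS-buffered to pH 7.0. Compounds were tested at 0.98–500 μM with final DMSO ≤1.0% (v/v). Inoculum came from 18–24 h cultures, final ~1–5 × 10^5 CFU mL−1. Plates were incubated statically, dark and humidified, at 35 ± 2 °C. MIC was read visually at 24 and 48 h (no visible growth).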

Candida tropicalis [10] = test: Antifungal activity against Candida tropicalis CCM 8264 measured after 24 to 48 hrs by microdilution broth method; details: time 24-48 hrs; outline: as §3
[11] = test system: Trichophyton interdigitale; test: Antifungal activity against Trichophyton interdigitale CCM 8377 measured after 24 to 48 hrs by microdilution broth method; details: time 24-48 hrs
Aspergillus flavus = test: Antifungal activity against Aspergillus flavus CCM 8363 measured after 24 to 48 hrs by microdilution broth method; details: time 24-48 hrs
Outline: (§4)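 Filamentous fungi tested by broth microdilution per EUCAST with minor changes. Compounds were tested at 0.98–500 μM with final DMSO ≤1.0% (v/v). Plates were incubated statically, dark and humidified, at 35 ± 2 °C for 24 and 48 h. MIC was the lowest concentration showing no visible growth.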

Pichia kudriavzevii [12] = test: Antifungal activity against Candida krusei CCM 8271 measured after 24 to 48 hrs by microdilution broth method; details: time 24-48 hrs; outline: as §3
Candida tropicalis [13] = test: Antifungal activity against Candida tropicalis ATCC 750 measured after 24 to 48 hrs by microdilution broth method; details: time 24-48 hrs; outline: as §3
Candida albicans [14] = test: Antifungal activity against Candida albicans ATCC 24443 measured after 24 to 48 hrs by microdilution broth method; details: time 24-48 hrs; outline: as §3
Lichtheimia corymbifera = test: Antifungal activity against Lichtheimia corymbifera CCM 8077 measured after 24 to 48 hrs by microdilution broth method; details: time 24-48 hrs; outline: as §4
Aspergillus fumigatus = test: Antifungal activity against Aspergillus fumigatus ATCC 204305 measured after 24 to 48 hrs by microdilution broth method; details: time 24-48 hrs; outline: as §4
Candida parapsilosis [15] = test: Antifungal activity against Candida parapsilosis ATCC 22019 measured after 24 to 48 hrs by microdilution broth method; details: Lodderomyces parapsilosis, time 24-48 hrs; outline: as §3
Candida albicans [16] = test: Antifungal activity against Candida albicans CCM 8320 measured after 24 to 48 hrs by microdilution broth method; details: time 24-48 hrs; outline: as §3
Pichia kudriavzevii [17] = test: Antifungal activity against Candida krusei ATCC 6258 measured after 24 to 48 hrs by microdilution broth method; details: time 24-48 hrs; outline: as §3

Compound | MIC (Mycobacterium avium [1]) | MIC (Mycobacterium kansasii [2]) | MIC (Mycobacterium kansasii [3]) | MIC [4] | MIC (Mycobacterium avium [5]) | MIC (Mycobacterium kansasii [6]) | MIC [7] | MIC [8] | MIC (Candida parapsilosis [9]) | MIC (Candida tropicalis [10]) | MIC [11] | MIC (Aspergillus flavus) | MIC (Pichia kudriavzevii [12]) | MIC (Candida tropicalis [13]) | MIC (Candida albicans [14]) | MIC (Lichtheimia corymbifera) | MIC (Aspergillus fumigatus) | MIC (Candida parapsilosis [15]) | MIC (Candida albicans [16]) | MIC (Pichia kudriavzevii [17])
O=C(/C=N/NC(=O)c1ccncc1)Nc1ccc(S(=O)(=O)Nc2nccs2)cc1 | 250 µM (≈ 108 µg/mL) | 8 µM (≈ 3.44 µg/mL) | 8 µM (≈ 3.44 µg/mL) | 2 µM (≈ 0.861 µg/mL) | 500 µM (≈ 215 µg/mL) | 8 µM (≈ 3.44 µg/mL) | 4 µM (≈ 1.72 µg/mL) | – | – | – | – | – | – | – | – | – | – | – | – | –
Nc1ccc(S(=O)(=O)Nc2ccc(Oc3ccc(Cl)cc3)c(Cl)c2)cc1 | 125 µM (≈ 51.2 µg/mL) | 125 µM (≈ 51.2 µg/mL) | 125 µM (≈ 51.2 µg/mL) | 125 µM (≈ 51.2 µg/mL) | 125 µM (≈ 51.2 µg/mL) | 125 µM (≈ 51.2 µg/mL) | 125 µM (≈ 51.2 µg/mL) | – | – | – | – | – | – | – | – | – | – | – | – | –
C/C(=N\NC(=O)c1ccncc1)C(=O)Nc1ccc(S(N)(=O)=O)cc1 | ≥ 1000 µM | 32 µM (≈ 11.6 µg/mL) | 64 µM (≈ 23.1 µg/mL) | 2 µM (≈ 0.723 µg/mL) | ≥ 1000 µM | 64 µM (≈ 23.1 µg/mL) | 2 µM (≈ 0.723 µg/mL) | > 500 µM | > 500 µM | > 500 µM | > 500 µM | > 500 µM | > 500 µM | > 500 µM | > 500 µM | > 500 µM | > 500 µM | > 500 µM | > 500 µM | > 500 µM
C/C(=N\NC(=O)c1ccncc1)C(=O)Nc1ccc(NC(=O)/C(C)=N/NC(=O)c2ccncc2)cc1 | 250 µM (≈ 122 µg/mL) | 250 µM (≈ 122 µg/mL) | 250 µM (≈ 122 µg/mL) | 64 µM (≈ 31.1 µg/mL) | 250 µM (≈ 122 µg/mL) | 250 µM (≈ 122 µg/mL) | 64 µM (≈ 31.1 µg/mL) | – | – | – | – | – | – | – | – | – | – | – | – | –
C/C(=N\NC(=O)c1ccncc1)C(=O)Nc1ccc(S(=O)(=O)Nc2nccs2)cc1 | ≥ 1000 µM | 16 µM (≈ 7.11 µg/mL) | 16 µM (≈ 7.11 µg/mL) | 1 µM (≈ 0.444 µg/mL) | ≥ 1000 µM | 16 µM (≈ 7.11 µg/mL) | 1 µM (≈ 0.444 µg/mL) | > 500 µM | > 500 µM | > 500 µM | > 500 µM | > 500 µM | > 500 µM | > 500 µM | > 500 µM | > 500 µM | > 500 µM | > 500 µM | > 500 µM | > 500 µM
Nc1ccc(S(=O)(=O)Nc2ccccc2Oc2ccccc2)cc1 | 500 µM (≈ 170 µg/mL) | 500 µM (≈ 170 µg/mL) | 500 µM (≈ 170 µg/mL) | 250 µM (≈ 85.1 µg/mL) | 1000 µM (≈ 340 µg/mL) | 500 µM (≈ 170 µg/mL) | 250 µM (≈ 85.1 µg/mL) | – | – | – | – | – | – | – | – | – | – | – | – | –
C/C(=N\NC(=O)c1ccncc1)C(=O)Nc1ccc(S(=O)(=O)Nc2ncccn2)cc1 | 1000 µM (≈ 439 µg/mL) | 32 µM (≈ 14.1 µg/mL) | 64 µM (≈ 28.1 µg/mL) | 2 µM (≈ 0.879 µg/mL) | ≥ 1000 µM | 64 µM (≈ 28.1 µg/mL) | 2 µM (≈ 0.879 µg/mL) | > 500 µM | > 500 µM | > 500 µM | > 500 µM | > 500 µM | > 500 µM | > 500 µM | > 500 µM | > 500 µM | > 500 µM | > 500 µM | > 500 µM | > 500 µM
Nc1ccc(S(=O)(=O)Nc2ccc(Sc3ccc([N+](=O)[O-])cc3)cc2)cc1 | ≥ 1000 µM | 8 µM (≈ 3.21 µg/mL) | ≥ 1000 µM | 125 µM (≈ 50.2 µg/mL) | ≥ 1000 µM | ≥ 1000 µM | ≥ 1000 µM | – | – | – | – | – | – | – | – | – | – | – | – | –
O=C(O)/C=N/NC(=O)c1ccncc1 | 250 µM (≈ 48.3 µg/mL) | 4 µM (≈ 0.773 µg/mL) | 8 µM (≈ 1.55 µg/mL) | 0.25 µM (≈ 0.0483 µg/mL) | > 250 µM | 4 µM (≈ 0.773 µg/mL) | 0.5 µM (≈ 0.0966 µg/mL) | – | – | – | – | – | – | – | – | – | – | – | – | –
C/C(=N\NC(=O)c1ccncc1)C(=O)Nc1ccc(S(=O)(=O)Nc2nc(C)cc(C)n2)cc1 | 500 µM (≈ 234 µg/mL) | 16 µM (≈ 7.48 µg/mL) | 32 µM (≈ 15 µg/mL) | 1 µM (≈ 0.468 µg/mL) | 500 µM (≈ 234 µg/mL) | 32 µM (≈ 15 µg/mL) | 1 µM (≈ 0.468 µg/mL) | > 500 µM | > 500 µM | > 500 µM | > 500 µM | > 500 µM | > 500 µM | > 500 µM | > 500 µM | > 500 µM | > 500 µM | > 500 µM | > 500 µM | > 500 µM
C/C(=N\NC(=O)c1ccncc1)C(=O)O [PYRUVIC ACID ISONIAZID] | 500 µM (≈ 104 µg/mL) | 8 µM (≈ 1.66 µg/mL) | 16 µM (≈ 3.32 µg/mL) | 1 µM (≈ 0.207 µg/mL) | > 1000 µM | 16 µM (≈ 3.32 µg/mL) | 1 µM (≈ 0.207 µg/mL) | – | – | – | – | – | – | – | – | – | – | – | – | –
